Results: ChEMBL document CHEMBL3414420, “Synthesis of xanthohumol analogues and discovery of potent thioredoxin reductase inhibitor as potential anticancer agent” (J Med Chem, 2015)
Active and inactive are the calls of the source. The rule behind the calls is not given here.

Columns and labels:
[1] = test system: A549; test: Cytotoxicity against human A549 cells assessed as inhibition of cell proliferation after 72 hrs by MTT assay; type: functional, cell-based; details: A549, 72 h
Procedure, shortened: (§1)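 Cells, 5×10^3 per well, exposed in triplicate at 37 °C; DMSO-only wells as controls (0.1% v/v DMSO in all cell work). After 68 h, MTT (5 mg/mL stock) was added for a further 4 h. Overnight solubilisation at 37 °C in 10% SDS/5% isobutanol/0.1% HCl, then A570 read.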

[2] = test system: HeLa; test: Cytotoxicity against human HeLa cells assessed as inhibition of cell proliferation after 72 hrs by MTT assay; type: functional, cell-based; procedure, shortened: as §1
[3] = test system: HepG2; test: Cytotoxicity against human HepG2 cells assessed as inhibition of cell proliferation after 72 hrs by MTT assay; type: functional, cell-based; details: HepG2, 72 h; procedure, shortened: as §1
[4] = molecular target: T1, Thioredoxin reductase (Homo sapiens, UniProt Q16881+Q9NNW7+Q86VQ6); test: Inhibition of TrxR in human HeLa cells after 48 hrs by end point reduction assay; type: cell-based
Procedure, shortened: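 HeLa cells treated 48 h, lysed in RIPA buffer and protein measured by Bradford. Lysate (20 μg) incubated 30 min at 37 °C with 0.3 mM insulin, 660 μM NADPH and 15 μM E. coli Trx (pH 7.6). Stopped with DTNB in 6 M guanidine-HCl; A412 minus Trx-free blank, as % of DMSO control.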

[5] = molecular target: T1, Thioredoxin reductase; test: Inhibition of TrxR in human HeLa cells after 48 hrs by TRFS-green based fluorescence microscopy; type: cell-based
Procedure, shortened: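 Live HeLa cells exposed to compound for 44 h, then to TRFS-green (10 μM) for a further 4 h. Green fluorescence, which tracks cellular TrxR activity, imaged alongside phase contrast.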

[6] = molecular target: T1, Thioredoxin reductase; test: Inhibition of TrxR in human HeLa cells by Trx-mediated insulin reduction assay
[7] = molecular target: Thioredoxin reductase 1 (Rattus norvegicus) (UniProt O89049); test: In vitro inhibition of NADPH-reduced TrxR (unknown origin) after 2 hrs incubation by microplate reader
[8] = In vitro inhibition of TrxR U498C mutant (unknown origin) up to 40 uM after 2 hrs incubation by microplate reader
[9] = Cytotoxicity against human […] cells assessed as inhibition of cell proliferation after 72 hrs by MTT assay; type: functional, cell-based; procedure, shortened: as §1
[10] = Cytotoxicity against human HL60 cells assessed as inhibition of cell proliferation after 72 hrs by MTT assay; type: functional, cell-based; details: HL-60, 72 h; procedure, shortened: as §1

Sequence of Thioredoxin reductase 1 (Rattus norvegicus) (O89049 whole entry, looked up): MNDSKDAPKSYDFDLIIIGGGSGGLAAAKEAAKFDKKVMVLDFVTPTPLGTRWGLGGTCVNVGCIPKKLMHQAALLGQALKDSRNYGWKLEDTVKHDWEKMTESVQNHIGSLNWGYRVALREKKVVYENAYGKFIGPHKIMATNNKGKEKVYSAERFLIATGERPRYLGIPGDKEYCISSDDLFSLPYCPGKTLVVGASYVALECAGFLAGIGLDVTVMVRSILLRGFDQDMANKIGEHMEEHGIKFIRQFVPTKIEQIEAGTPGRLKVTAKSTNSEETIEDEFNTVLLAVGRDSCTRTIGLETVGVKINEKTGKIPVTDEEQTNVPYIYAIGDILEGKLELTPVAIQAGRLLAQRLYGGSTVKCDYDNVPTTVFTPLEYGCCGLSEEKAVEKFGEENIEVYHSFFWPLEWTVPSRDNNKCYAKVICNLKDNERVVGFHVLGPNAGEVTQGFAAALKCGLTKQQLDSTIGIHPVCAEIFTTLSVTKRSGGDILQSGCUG

Compound | IC50 [1] [µM] | IC50 [2] [µM] | IC50 [3] [µM] | further results
COc1cc(OC)c(C(=O)/C=C/c2ccc(O)cc2)c(OC)c1 | 49.4 | 40.6 | 37 | –
COc1ccc(/C=C/C(=O)c2c(O)cc(O)cc2OC)cc1 | > 50 | 47.7 | 18.1 | –
COc1cc(/C=C/C(=O)c2c(O)cc(O)cc2OC)ccc1O | > 50 | > 50 | > 50 | –
COc1cc(OC)c(C(=O)/C=C/c2ccc(C)cc2)c(OC)c1 | 15 | 17 | 18.4 | –
COc1cc(OC)c(C(=O)/C=C/c2cccc([N+](=O)[O-])c2)c(OC)c1 | – | – | – | inhibition [4]: Dose-dependent effect; inhibition [5]: Dose-dependent effect; IC50 [6]: 3.5 µM; IC50 [7]: 12.8 µM; inhibition [8]: inactive
COc1cc(OC)c(C(=O)/C=C/c2ccc(OC)c(OC)c2)c(OC)c1 | 39.1 | 18.1 | 11.6 | –
COc1cc(O)c(CC=C(C)C)c(O)c1C(=O)/C=C/c1ccc(Cl)cc1 | 11.8 | 16.5 | 10.1 | –
COc1cc(/C=C/C(=O)c2c(OC)cc(OC)cc2OC)cc(OC)c1 | 10.1 | 9.2 | 9 | –
COc1cc(O)c(CC=C(C)C)c(O)c1C(=O)/C=C/c1ccc([N+](=O)[O-])cc1 | 31.2 | 29.7 | 12.4 | –
COc1cc(OC)c(C(=O)/C=C/c2cc(OC)c(OC)cc2OC)c(OC)c1 | 45.1 | 40.5 | 23.8 | –
COc1ccccc1/C=C/C(=O)c1c(O)cc(O)cc1OC | 47.7 | 43.6 | 15.3 | –
COc1cc(OC)c(C(=O)/C=C/c2ccc(OC)c(OC)c2OC)c(OC)c1 | 44.3 | > 50 | > 50 | –
COc1cc(O)cc(O)c1C(=O)/C=C/c1ccc(C(F)(F)F)cc1 | 15.4 | 9.5 | 14.1 | –
COc1cc(OC)c(OC)cc1/C=C/C(=O)c1c(O)cc(O)cc1OC | 34.2 | 37.8 | 18.7 | –
COc1ccc(/C=C/C(=O)c2c(OC)cc(O)c(CC=C(C)C)c2O)cc1 | 38 | > 50 | 32.4 | –
COc1cc(/C=C/C(=O)c2c(O)cc(O)cc2OC)cc(OC)c1 | 34 | 13.3 | 17.6 | –
COc1cc(OC)c(OC)cc1/C=C/C(=O)c1c(OC)cc(O)c(CC=C(C)C)c1O | 14.4 | > 50 | > 50 | –
COc1cc(O)c(CC=C(C)C)c(O)c1C(=O)/C=C/c1ccc(C(F)(F)F)cc1 | 11.1 | 6.8 | 6.5 | IC50 [9]: 10.7 µM; IC50 [10]: 5.3 µM; inhibition [7]: Active
COc1cc(O)cc(O)c1C(=O)/C=C/c1cccc([N+](=O)[O-])c1 | 36.8 | 15.5 | 16.3 | IC50 [9]: 20.1 µM; IC50 [10]: 5.9 µM; inhibition [7]: Active
COc1ccc(/C=C/C(=O)c2c(OC)cc(O)c(CC=C(C)C)c2O)c(OC)c1OC | 18 | > 50 | 14.8 | –
COc1cc(/C=C/C(=O)c2c(O)cc(O)cc2OC)cc(OC)c1OC | 28.4 | 18.9 | 20.4 | –

Compound | IC50 [1] [µM] | IC50 [2] [µM] | IC50 [3] [µM] | further results
COc1cc(OC)c(C(=O)/C=C/c2cc(OC)c(OC)c(OC)c2)c(OC)c1 | 22.3 | 9.9 | 16.5 | –
COc1ccc(/C=C/C(=O)c2c(OC)cc(O)c(CC=C(C)C)c2O)cc1OC | 15.7 | 27.7 | 13.8 | –
COc1cc(O)cc(O)c1C(=O)/C=C/c1ccc(C)cc1 | > 50 | > 50 | > 50 | –
COc1cc(OC)c(C(=O)/C=C/c2ccc(Cl)cc2)c(OC)c1 | – | – | – | inhibition [7]: Active
COc1cc(O)cc(O)c1C(=O)/C=C/c1ccc([N+](=O)[O-])cc1 | > 50 | > 50 | 41 | –
COc1ccccc1/C=C/C(=O)c1c(OC)cc(O)c(CC=C(C)C)c1O | 12.5 | 19.7 | 14.6 | –
COc1cc(OC)c(C(=O)/C=C/c2ccccc2OC)c(OC)c1 | 19.8 | 19.6 | 16.3 | –
COc1cc(O)c(CC=C(C)C)c(O)c1C(=O)/C=C/c1ccc(O)cc1 [XANTHOHUMOL] | 30.5 | 40.4 | 35 | IC50 [6]: > 40 µM
COc1cc(OC)c(C(=O)/C=C/c2ccc(O)c(O)c2)c(OC)c1 | 8.2 | 15.8 | 27.5 | –
COc1cc(O)cc(O)c1C(=O)/C=C/c1ccc(Cl)cc1 | 18.2 | 17 | 12.2 | –
COc1cc(OC)c(C(=O)/C=C/c2ccc(C(F)(F)F)cc2)c(OC)c1 | 14.2 | 5.1 | 9.7 | IC50 [9]: 15.7 µM; IC50 [10]: 6.5 µM; inhibition [7]: Active
COc1cc(O)c(CC=C(C)C)c(O)c1C(=O)/C=C/c1cccc([N+](=O)[O-])c1 | 15 | 16.5 | 16.6 | –
COc1cc(/C=C/C(=O)c2c(OC)cc(O)c(CC=C(C)C)c2O)ccc1O | 11.8 | 33.8 | 21.7 | –
COc1cc(/C=C/C(=O)c2c(OC)cc(O)c(CC=C(C)C)c2O)cc(OC)c1OC | > 50 | > 50 | > 50 | –
COc1cc(O)cc(O)c1C(=O)/C=C/c1ccc(O)cc1 [HELICHRYSETIN] | > 50 | 48.1 | 40.2 | –
COc1ccc(/C=C/C(=O)c2c(O)cc(O)cc2OC)cc1OC | > 50 | 49.5 | 18.5 | –
COc1cc(O)c(CC=C(C)C)c(O)c1C(=O)/C=C/c1ccc(O)c(O)c1 | 16.1 | 38.1 | 15.2 | –
COc1cc(O)cc(O)c1C(=O)/C=C/c1ccc(O)c(O)c1 | 11.8 | 21.3 | 28.7 | –
COc1cc(OC)c(C(=O)/C=C/c2ccc(O)c(OC)c2)c(OC)c1 | 43.8 | 44.9 | 17 | –
COc1cc(OC)c(C(=O)/C=C/c2ccc(N)cc2)c(OC)c1 | > 50 | > 50 | 45.2 | –
